Tests used:
[1] = melting temperature; fluorescence melt of hairpins on a sequencing array, two-state fit, raised by 9.35 °C to match UV melts; conditions: sodium 0.088 M
In short: (§1)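 Folding enthalpy and melting temperature come from bootstrapped two-state fits to Cy3 fluorescence of library hairpins carrying annealed Cy3 and quencher oligos on a sequenced MiSeq flow cell. Imaging was done in 50 mM Na-HEPES pH 8.0, 25 mM NaCl, stepping by 2.5 °C up to 60 °C, and signals were normalised to pre-quench Cy3 and to control constructs. Results of four replicates were combined by inverse variance, and fitted temperatures were raised by 9.35 °C to match UV melts.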

[2] = folding enthalpy; higher = less favourable; fluorescence melt of hairpins on a sequencing array, two-state fit; conditions: sodium 0.088 M
In short: as §1

GATCGAAGTGTCGATC ((((((....))))))
Tm [1]: 51.2 °C
folding enthalpy [2]: -42.2 kcal/mol

GATCGAATATCGATC ((((((...))))))
Tm [1]: 50.4 °C
folding enthalpy [2]: -33.4 kcal/mol

GATCGAATCGTCGATC ((((((....))))))
Tm [1]: 51.4 °C
folding enthalpy [2]: -32.1 kcal/mol

GATCGAATCTTCGATC ((((((....))))))
Tm [1]: 54.2 °C
folding enthalpy [2]: -42.4 kcal/mol

GATCGAATTTCGATC ((((((...))))))
Tm [1]: 51.5 °C
folding enthalpy [2]: -46.1 kcal/mol

GATCGACCAATCGATC ((((((....))))))
Tm [1]: 49 °C
folding enthalpy [2]: -34.2 kcal/mol

GATCGACCACTCGATC ((((((....))))))
Tm [1]: 50.5 °C
folding enthalpy [2]: -38.1 kcal/mol

GATCGACCAGTCGATC ((((((....))))))
Tm [1]: 57.4 °C
folding enthalpy [2]: -43.9 kcal/mol

GATCGACCTATCGATC ((((((....))))))
Tm [1]: 51 °C
folding enthalpy [2]: -38.9 kcal/mol

GATCGACGATCGATC ((((((...))))))
Tm [1]: 49.2 °C
folding enthalpy [2]: -20.6 kcal/mol

GATCGACGGCTCGATC ((((((....))))))
Tm [1]: 50.5 °C
folding enthalpy [2]: -42.7 kcal/mol

GATCGACGGGTCGATC ((((((....))))))
Tm [1]: 63.3 °C
folding enthalpy [2]: -46 kcal/mol

GATCGACTACTCGATC ((((((....))))))
Tm [1]: 50.7 °C
folding enthalpy [2]: -36.5 kcal/mol

GATCGAGAATTCGATC ((((((....))))))
Tm [1]: 57.4 °C
folding enthalpy [2]: -39.7 kcal/mol

GATCGAGATTCGATC ((((((...))))))
Tm [1]: 50.4 °C
folding enthalpy [2]: -41.4 kcal/mol

GATCGAGATTTCGATC ((((((....))))))
Tm [1]: 51.8 °C
folding enthalpy [2]: -46.7 kcal/mol

GATCGAGCACTCGATC ((((((....))))))
Tm [1]: 57.6 °C
folding enthalpy [2]: -42.9 kcal/mol

GATCGAGCATCGATC ((((((...))))))
Tm [1]: 58.7 °C
folding enthalpy [2]: -41.3 kcal/mol

GATCGAGCCATCGATC ((((((....))))))
Tm [1]: 59.2 °C
folding enthalpy [2]: -39.7 kcal/mol

GATCGAGCCTCGATC ((((((...))))))
Tm [1]: 52.8 °C
folding enthalpy [2]: -34.9 kcal/mol

GATCGAGCCTTCGATC ((((((....))))))
Tm [1]: 56.4 °C
folding enthalpy [2]: -39.5 kcal/mol

GATCGAGCGCTCGATC ((((((....))))))
Tm [1]: 62.2 °C
folding enthalpy [2]: -44 kcal/mol

GATCGAGCTGTCGATC ((((((....))))))
Tm [1]: 51.3 °C
folding enthalpy [2]: -38.6 kcal/mol

GATCGAGGAAACTCAATC (((.(((....))).)))
Tm [1]: 25.9 °C
folding enthalpy [2]: -10.2 kcal/mol

GATCGAGGAAACTCGACC (.(((((....))))).)
Tm [1]: 41.4 °C
folding enthalpy [2]: -14.8 kcal/mol

GATCGAGGAAACTTGGTC ((.(.((....)).).))
Tm [1]: 22.6 °C
folding enthalpy [2]: -8.03 kcal/mol

GATCGAGGATTCGATC ((((((....))))))
Tm [1]: 57.9 °C
folding enthalpy [2]: -36.8 kcal/mol

GATCGAGTAATCGATC ((((((....))))))
Tm [1]: 57.4 °C
folding enthalpy [2]: -39 kcal/mol

GATCGAGTCTTCGATC ((((((....))))))
Tm [1]: 58.4 °C
folding enthalpy [2]: -37.6 kcal/mol

GATCGATAATCGATC ((((((...))))))
Tm [1]: 49.5 °C
folding enthalpy [2]: -37.7 kcal/mol

GATCGATAGGTCGATC ((((((....))))))
Tm [1]: 53 °C
folding enthalpy [2]: -42.2 kcal/mol

GATCGATATATCGATC ((((((....))))))
Tm [1]: 56 °C
folding enthalpy [2]: -41 kcal/mol

GATCGATCAATCGATC ((((((....))))))
Tm [1]: 53.8 °C
folding enthalpy [2]: -40.9 kcal/mol

GATCGATCATTCGATC ((((((....))))))
Tm [1]: 53.7 °C
folding enthalpy [2]: -39.5 kcal/mol

GATCGATCCTCGATC ((((((...))))))
Tm [1]: 52.1 °C
folding enthalpy [2]: -40.4 kcal/mol

GATCGATCTTCGATC ((((((...))))))
Tm [1]: 52.5 °C
folding enthalpy [2]: -33.6 kcal/mol

GATCGATGATTCGATC ((((((....))))))
Tm [1]: 53.2 °C
folding enthalpy [2]: -36.4 kcal/mol

GATCGATGCGTCGATC ((((((....))))))
Tm [1]: 57 °C
folding enthalpy [2]: -43.7 kcal/mol

GATCGATGGGTCGATC ((((((....))))))
Tm [1]: 57.5 °C
folding enthalpy [2]: -39.7 kcal/mol

GATCGATGGTCGATC ((((((...))))))
Tm [1]: 50.6 °C
folding enthalpy [2]: -29.4 kcal/mol

GATCGATGGTTCGATC ((((((....))))))
Tm [1]: 51.2 °C
folding enthalpy [2]: -43 kcal/mol

GATCGATGTATCGATC ((((((....))))))
Tm [1]: 58.4 °C
folding enthalpy [2]: -40.9 kcal/mol

GATCGATTATTCGATC ((((((....))))))
Tm [1]: 54.2 °C
folding enthalpy [2]: -42.7 kcal/mol

GATCGATTCATCGATC ((((((....))))))
Tm [1]: 59.3 °C
folding enthalpy [2]: -39.9 kcal/mol

GATCGATTGATCGATC ((((((....))))))
Tm [1]: 54.8 °C
folding enthalpy [2]: -45.5 kcal/mol

GATCGCAAACGCGATC ((((((....))))))
Tm [1]: 64.8 °C
folding enthalpy [2]: -42.1 kcal/mol

GATCGCAATGGCGATC ((((((....))))))
Tm [1]: 67.4 °C
folding enthalpy [2]: -35.6 kcal/mol

GATCGCACGGCGATC ((((((...))))))
Tm [1]: 69.3 °C
folding enthalpy [2]: -33 kcal/mol

GATCGCACTGGCGATC ((((((....))))))
Tm [1]: 68.2 °C
folding enthalpy [2]: -34 kcal/mol

GATCGCAGACGCGATC ((((((....))))))
Tm [1]: 67.8 °C
folding enthalpy [2]: -30.9 kcal/mol

GATCGCAGGAGCGATC ((((((....))))))
Tm [1]: 68.3 °C
folding enthalpy [2]: -26.6 kcal/mol

GATCGCATATGCGATC ((((((....))))))
Tm [1]: 68.8 °C
folding enthalpy [2]: -33.8 kcal/mol

GATCGCATCCGCGATC ((((((....))))))
Tm [1]: 68.7 °C
folding enthalpy [2]: -33.4 kcal/mol

GATCGCCACTGCGATC ((((((....))))))
Tm [1]: 65.3 °C
folding enthalpy [2]: -42.9 kcal/mol

GATCGCCCAGCGATC ((((((...))))))
Tm [1]: 67.4 °C
folding enthalpy [2]: -32.1 kcal/mol

GATCGCCCGCGCGATC ((((((....))))))
Tm [1]: 66.3 °C
folding enthalpy [2]: -30.6 kcal/mol

GATCGCCCTCGCGATC ((((((....))))))
Tm [1]: 67.5 °C
folding enthalpy [2]: -27.9 kcal/mol

GATCGCCGAAAGGCATC (((.(((....))))))
Tm [1]: 37.6 °C
folding enthalpy [2]: -9.53 kcal/mol

GATCGCCGACGCGATC ((((((....))))))
Tm [1]: 66.5 °C
folding enthalpy [2]: -35.7 kcal/mol

GATCGCCTAAGCGATC ((((((....))))))
Tm [1]: 68 °C
folding enthalpy [2]: -40.8 kcal/mol

GATCGCCTCCGCGATC ((((((....))))))
Tm [1]: 63.9 °C
folding enthalpy [2]: -44.6 kcal/mol

GATCGCCTGAGCGATC ((((((....))))))
Tm [1]: 68.7 °C
folding enthalpy [2]: -29.1 kcal/mol

GATCGCGAAAGCGCGATC ((((((....)))..)))
Tm [1]: 64.1 °C
folding enthalpy [2]: -30.8 kcal/mol

GATCGCGAAAGCGGATC ((((((....))).)))
Tm [1]: 57 °C
folding enthalpy [2]: -16.4 kcal/mol

GATCGCGAAAGCGTGATC ((((((....)))..)))
Tm [1]: 42.8 °C
folding enthalpy [2]: -14.3 kcal/mol

GATCGCGCCGGCGATC ((((((....))))))
Tm [1]: 68.2 °C
folding enthalpy [2]: -25.3 kcal/mol

GATCGCGTGGGCGATC ((((((....))))))
Tm [1]: 68.2 °C
folding enthalpy [2]: -30.8 kcal/mol

GATCGCTAAGCGATC ((((((...))))))
Tm [1]: 67.9 °C
folding enthalpy [2]: -33.5 kcal/mol

GATCGCTACGGCGATC ((((((....))))))
Tm [1]: 67.8 °C
folding enthalpy [2]: -40.5 kcal/mol

GATCGCTAGCGCGATC ((((((....))))))
Tm [1]: 66.5 °C
folding enthalpy [2]: -34 kcal/mol

GATCGCTATCGCGATC ((((((....))))))
Tm [1]: 67.1 °C
folding enthalpy [2]: -36.9 kcal/mol

GATCGCTCATGCGATC ((((((....))))))
Tm [1]: 67.8 °C
folding enthalpy [2]: -40.2 kcal/mol

GATCGCTCTGGCGATC ((((((....))))))
Tm [1]: 69.1 °C
folding enthalpy [2]: -37.7 kcal/mol

GATCGCTGAGCGATC ((((((...))))))
Tm [1]: 69 °C
folding enthalpy [2]: -31 kcal/mol

GATCGCTTAGGCGATC ((((((....))))))
Tm [1]: 68.6 °C
folding enthalpy [2]: -32.1 kcal/mol

GATCGGAAGCCGATC ((((((...))))))
Tm [1]: 55 °C
folding enthalpy [2]: -34.7 kcal/mol

GATCGGAATACCGATC ((((((....))))))
Tm [1]: 56.6 °C
folding enthalpy [2]: -33.1 kcal/mol

GATCGGAATCCGATC ((((((...))))))
Tm [1]: 53.5 °C
folding enthalpy [2]: -34.8 kcal/mol

GATCGGAATGCCGATC ((((((....))))))
Tm [1]: 54.9 °C
folding enthalpy [2]: -33.7 kcal/mol

GATCGGACCCCGATC ((((((...))))))
Tm [1]: 54.1 °C
folding enthalpy [2]: -39.4 kcal/mol

GATCGGAGACCCGATC ((((((....))))))
Tm [1]: 53 °C
folding enthalpy [2]: -36.6 kcal/mol

GATCGGAGAGCCGATC ((((((....))))))
Tm [1]: 54.8 °C
folding enthalpy [2]: -30.3 kcal/mol

GATCGGAGCCCCGATC ((((((....))))))
Tm [1]: 54.7 °C
folding enthalpy [2]: -32.6 kcal/mol

GATCGGAGCGCCGATC ((((((....))))))
Tm [1]: 55 °C
folding enthalpy [2]: -31.4 kcal/mol

GATCGGAGTACCGATC ((((((....))))))
Tm [1]: 57.5 °C
folding enthalpy [2]: -37.9 kcal/mol

GATCGGATACCGATC ((((((...))))))
Tm [1]: 56.6 °C
folding enthalpy [2]: -36.4 kcal/mol

GATCGGATGCCGATC ((((((...))))))
Tm [1]: 63 °C
folding enthalpy [2]: -19 kcal/mol

GATCGGATGGCCGATC ((((((....))))))
Tm [1]: 56.1 °C
folding enthalpy [2]: -29.9 kcal/mol

GATCGGATTGCCGATC ((((((....))))))
Tm [1]: 55 °C
folding enthalpy [2]: -28.7 kcal/mol

GATCGGCAGGCCGATC ((((((....))))))
Tm [1]: 66.8 °C
folding enthalpy [2]: -34.9 kcal/mol

GATCGGCCAACCGATC ((((((....))))))
Tm [1]: 55.8 °C
folding enthalpy [2]: -38.4 kcal/mol

GATCGGCCACCGATC ((((((...))))))
Tm [1]: 55.1 °C
folding enthalpy [2]: -31.7 kcal/mol

GATCGGCCAGCCGATC ((((((....))))))
Tm [1]: 65.9 °C
folding enthalpy [2]: -36.8 kcal/mol

GATCGGCCCGCCGATC ((((((....))))))
Tm [1]: 68.3 °C
folding enthalpy [2]: -43.9 kcal/mol

GATCGGCCTACCGATC ((((((....))))))
Tm [1]: 57.9 °C
folding enthalpy [2]: -36.5 kcal/mol

GATCGGCGAAAGCCTATC (((.(((....))).)))
Tm [1]: 39.9 °C
folding enthalpy [2]: -19.2 kcal/mol

Reference: the array DNA melting data of Ke et al. (doi:10.1101/2024.01.08.574731)
